LMPTP block – LMPTP phosphatase inhibitors, primary screen, biochemical, fluorescence intensity, uHTS; recombinant LMPTP-A, OMFP fluorogenic substrate; actives 0.22% (n = 360,000); inhibition, % at 20 µM; Low molecular weight phosphotyrosine protein phosphatase (Homo sapiens), P24666;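 active = compounds that cut the enzyme signal by at least half of the control window in the single-dose screen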
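Test system – LMPTP-A enzyme · Amount – LMPTP-A at 0.625 nM final in the reaction · Buffer or medium – Bis-Tris pH 6.0, DTT, detergent · Reagent – OMFP 400 µM · Doses – single 20 µM dose · Schedule – reaction 50 min, room temperature, dark · Detection – fluorescence intensity of OMFP turnover product · Evaluation – percent inhibition versus substrate-only and uninhibited controls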
DNMT1 block – human DNMT1 methyltransferase inhibitors, primary screen, biochemical, molecular beacon, fluorescence, HinP1I cleavage, uHTS | inhibition (reported as % activation of signal), % at 10 µM | actives 0.83% (n = 360,000); in the data active = inhibition above about 50%
HKDC1 inhibitor – HKDC1 hexokinase inhibitors, primary screen, biochemical, fluorescence, uHTS | Q2TB90 | AID 493160, 2011 | recombinant HKDC1, G6PDH/diaphorase resazurin coupled fluorescence | actives 0.16% (n = 340,000) | inhibition, % at 20 µM;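 active = inhibition above about 35% when tested at 20 µM, limit read from the data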
Target sequence (Q2TB90 whole entry, looked up): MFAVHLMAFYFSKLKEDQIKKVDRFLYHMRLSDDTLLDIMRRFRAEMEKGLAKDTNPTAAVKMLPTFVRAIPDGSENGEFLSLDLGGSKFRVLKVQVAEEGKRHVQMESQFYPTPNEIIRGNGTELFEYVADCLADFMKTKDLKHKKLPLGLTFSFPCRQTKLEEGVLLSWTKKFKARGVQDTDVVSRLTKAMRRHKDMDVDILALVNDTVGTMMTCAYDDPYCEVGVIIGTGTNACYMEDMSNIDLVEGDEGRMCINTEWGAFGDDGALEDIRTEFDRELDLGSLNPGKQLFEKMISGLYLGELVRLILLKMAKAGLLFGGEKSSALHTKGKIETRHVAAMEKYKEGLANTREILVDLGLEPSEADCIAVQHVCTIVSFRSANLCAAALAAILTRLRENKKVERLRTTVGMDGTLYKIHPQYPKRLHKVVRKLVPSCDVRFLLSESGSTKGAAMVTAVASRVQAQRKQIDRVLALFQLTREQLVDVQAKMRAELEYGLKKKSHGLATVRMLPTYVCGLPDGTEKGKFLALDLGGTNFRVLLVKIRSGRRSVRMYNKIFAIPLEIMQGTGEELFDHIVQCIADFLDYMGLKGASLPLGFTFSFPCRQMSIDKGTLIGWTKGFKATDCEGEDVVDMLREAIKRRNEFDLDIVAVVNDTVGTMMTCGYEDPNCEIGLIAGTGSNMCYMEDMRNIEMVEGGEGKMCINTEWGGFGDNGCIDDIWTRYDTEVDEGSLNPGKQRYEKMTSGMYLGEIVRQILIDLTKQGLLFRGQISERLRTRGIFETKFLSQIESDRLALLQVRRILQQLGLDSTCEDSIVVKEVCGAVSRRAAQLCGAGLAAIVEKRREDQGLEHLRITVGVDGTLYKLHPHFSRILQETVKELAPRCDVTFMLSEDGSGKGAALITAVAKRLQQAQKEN
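Test system: recombinant HKDC1 (HK5) hexokinase enzyme, produced in-house / Doses: 20 µM test compound, 1% DMSO / Timing: 90 min, room temperature / Detection: G6PDH/diaphorase-coupled fluorescence, 1 mM NADP, 100 µM resazurin, 525/613 nm / Control set: DMSO wells with and without enzyme mix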
SUMO1 PPI mod – modulators of SUMO1 protein-protein interactions, primary screen, biochemical, uHTS | Small ubiquitin-related modifier 1 (Homo sapiens), P63165 | SUMO1 binding to a labelled peptide, TR-FRET, 1 h | inhibition, % at 20 µM | actives 0.33% (n = 360,000) | AID 602429, 2012; in the data active = inhibition above about 37%
STEP block – STEP phosphatase inhibitors, primary screen, biochemical, fluorescence intensity, uHTS | Tyrosine-protein phosphatase non-receptor type 5 (Homo sapiens), P54829 | recombinant STEP, OMFP fluorogenic substrate | inhibition, % at 20 µM | actives 0.25% (n = 360,000) | AID 588621, 2011;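 active = inhibition at 20 µM, scaled per plate between control wells, above about 37%, limit read from the data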
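Measure: Control-normalized % inhibition with plate pattern correction | Test system: STEP phosphatase, cell-free reaction | Medium: pH 6.0 Bis-Tris with DTT and Tween 20 | Technique: Fluorescence, 480/540 nm | Times: Reaction 20 min, ambient temperature | Doses: Single compound dose of 20 µM, 1% DMSO final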
Scp-1 inhibitor – Scp-1 phosphatase inhibitors, primary screen, biochemical, colorimetric, uHTS. AID 493091, 2011. Carboxy-terminal domain RNA polymerase II polypeptide A small phosphatase 1 (Homo …. actives 0.88% (n = 340,000). inhibition, % at 20 µM. Recombinant Scp1, phosphopeptide, malachite green phosphate absorbance;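 active = inhibition above about 50% at 20 µM, limit read from the data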
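Test system: SCP-1 phosphatase catalytic domain, residues 76-261; measured by: colorimetric phosphate reagent with accelerator and stabiliser, absorbance at 630 nm; timing: enzyme reaction 45 min at room temperature, colour 5 min, stabilisation 30 min; also added: Phosphorylated 17-residue peptide substrate; compound dosing: one concentration, 20 µM, with 1.0% DMSO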
Hits are given with their value; n = inactive; x = no result shown. Compounds with a hit are over-represented: about 1.8% of the library has one in this group of screens.

SMILES | LMPTP block | DNMT1 block | HKDC1 inhibitor | SUMO1 PPI mod | STEP block | Scp-1 inhibitor
c1ccc(CCNc2cc(-c3ccc4ccccc4c3)nc3ccnn23)nc1 | n | n | x | n | n | x
CNC(=O)COC(=O)c1ccc(Cl)c(S(N)(=O)=O)c1 | n | n | n | n | n | n
Cc1nc(SCC(=O)NCc2ccco2)c2c(C)c(C)sc2n1 | n | n | n | n | n | n
O=C(COC(=O)c1nc(Cl)ccc1Cl)Nc1ccc2[nH]c(=O)[nH]c2c1 | n | n | n | 63 | n | n
CCn1cc(C(=O)O)c(=O)c2cc(F)c(N3CCN(C(=S)NC(=O)c4cccc(C)c4)CC3)cc21 | 60.3 | n | n | n | n | n
NC(=O)Cn1nnc(-c2ccc(CN3CCCCC3)cc2)n1 | n | n | n | 58 | n | n
CCC(C)N(C(=O)CSc1nnc(-c2cccs2)n1C1CC1)C1CCS(=O)(=O)C1 (stereo not drawn) | n | n | n | n | n | n
COc1cccc(N2CCN(C(=O)c3c(C)nn(-c4ccccc4)c3C)CC2)c1 | n | n | n | n | n | n
CC1(C)SC(=S)N(NC(=O)Nc2cccc3ccccc23)C1N(O)C(=O)Nc1ccccc1 (stereo not drawn) | n | n | n | n | n | n
N=c1c(C(=O)NCc2ccc3c(c2)OCO3)cc2c(=O)n3ccccc3nc2n1Cc1cccnc1 | 65 | n | n | n | n | n
COc1ccc(NC(=O)CSc2nnc(CC(=O)Nc3ccc(F)cc3)n2C)cc1 | n | n | n | n | n | n
O=C1c2ccccc2C(=O)C1c1ccnc2ccccc12 | n | 56 | n | n | n | n
Cc1cc2c(cc1C)[n+](C)cn2CC(O)COCc1ccccc1 (stereo not drawn) | n | n | n | n | n | n
COc1cc2c(cc1/C=C/C(=O)O)OC(C)C2 (stereo not drawn) | n | n | n | n | n | n
CCOC(Cn1c(SCc2cc(C(C)=O)ccc2OC)nc2ccccc2c1=O)OCC | n | n | n | n | n | n
Oc1ccc(NCc2ccccc2OCc2ccccc2F)cc1 | n | n | n | 59.4 | n | n
CCc1ccc(CNc2ccc(O)cc2)cc1 | n | 75.5 | n | 74.2 | n | n
O=C(NC1(O)C(=O)c2ccccc2C1=O)c1ccccc1 | n | n | n | n | n | n
COC(=O)c1ccc2c(c1)C(C)(C)C(/C=C/c1ccc(OC)c(OC)c1OC)=[N+]2C | n | n | n | n | n | 96
N=c1c(C(=O)NCc2ccco2)cc2c(=O)n3ccccc3nc2n1Cc1ccc(Cl)cc1 | 52 | n | n | n | n | n
Oc1cc(Nc2ccncc2)cc2cccnc12 | 56 | n | n | n | n | n
CCOC(=O)CN1C(=O)N[C@@H](c2ccc(Br)cc2)C(C(=O)OC)=C1C | n | n | n | n | n | n
COc1cc(/C=C2\C(=O)NN(c3ccccc3)C2=O)cc([N+](=O)[O-])c1O | n | n | n | n | n | n
CC1Cc2cc(/C(O)=C3/C(=O)C(=O)N(CC4CCCO4)C3c3ccco3)ccc2O1 (stereo not drawn) | n | 50 | n | n | n | n
O=C(CSc1ccc(F)cc1)NC1CCCCC1 | n | n | n | n | n | n
SMILES | LMPTP block | DNMT1 block | HKDC1 inhibitor | SUMO1 PPI mod | STEP block | Scp-1 inhibitor
O=C(O)CCC(=O)c1ccc2sc3ccccc3c2c1 | n | n | n | n | n | n
Cn1c(=O)c(NC2CCCCC2)c2c3c(cccc31)C(=O)c1ccccc1-2 | n | n | n | n | n | n
O=C1C(=O)c2ccc(-c3ccccc3)cc2-c2ccccc21 | n | 106 | n | 41 | n | n
O=C(CSc1ccc(-c2ccncc2)nn1)c1ccc(Cl)cc1 | n | n | n | 51 | n | n
COc1cccc2nc3c(C(=O)NCCN(C)C)cccc3cc12 | n | 59.8 | n | n | n | n
O=C(COC(=O)Cc1c(Cl)cccc1Cl)Nc1ccc2[nH]c(=O)[nH]c2c1 | n | n | n | 55 | n | n
O=C(NC1(O)C(=O)c2ccccc2C1=O)c1c(Cl)cccc1Cl | n | 52.7 | n | n | n | n
CCNS(=O)(=O)c1ccc(NC(=O)Cc2ccc(F)cc2)cc1 | n | n | n | n | n | n
COc1ccc(CCNC(=O)CNCCc2ccc(F)cc2)cc1 | n | n | n | n | n | n
O=S(=O)(c1ccccc1)N1CCN(C/C=C/c2ccccc2)CC1 | n | n | n | n | n | n
O=c1c(Br)ccc(Br)cc1Br | n | 59 | n | n | 74 | n
CCCc1cc(=O)n2[nH]c(NCc3ccc(OC)c(OC)c3)nc2n1 | n | n | n | n | n | n
O=[N+]([O-])c1cc(CN2CCOCC2)c2cccnc2c1O | x | x | n | x | x | 65.7
O=C(Cc1cccs1)OCC(=O)c1ccco1 | n | 65 | n | n | n | 70
O=C1CN(S(=O)(=O)c2cc(Br)ccc2Br)CCN1 | n | n | n | n | n | n
CC(C)(O)C1Cc2cc(/C=C/C(=O)O)c(O)cc2O1 (stereo not drawn) | n | n | n | n | n | 95
Cc1nc2ccccc2c(=O)n1/N=C/c1ccc(O)c(O)c1O | 83.7 | 77.9 | n | 69.7 | n | n
O=C(Cc1ccccc1)N[C@@H]1c2ccccc2CC[C@@H]1OCc1ccccc1 | n | n | n | n | n | n
Nc1ccc2c(c1)C(=O)C(=O)c1ccccc1-2 | n | 120 | n | 48 | 59 | n
O=C(Nc1ccccc1C(=O)O)c1cccc(NC(=O)c2ccccc2Br)c1 | n | n | n | n | n | n
CN(C)CCNC(=O)c1cccc2nc3c(ccc4ccccc43)nc12 | n | 61.0 | n | n | n | n
COc1ccc2oc(C(=O)Nc3nccs3)c(C)c2c1 | n | n | x | n | n | x
COc1ccc(-c2ccc(-c3cc(=O)oc4cc(OC)c(OC)c(OC)c34)cc2)cc1F | n | n | n | n | n | n
N=C1/C(=C\c2ccc(-c3ccc(C(=O)O)cc3)o2)C(=O)N=C2SC=C(c3ccccc3)N12 | 65 | n | 40 | 110 | 61 | 81
Cc1ccc(-c2ccc(CCC(=O)O)n2Cc2ccco2)cc1 | n | 57 | n | n | n | n
CCCCNc1c2c3c(cccc3n(C)c1=O)C(=O)c1ccccc1-2 | n | 192 | n | n | n | n
N#Cc1c(NC(=S)NC(=O)Cc2cccs2)sc2c1CCCCC2 | n | n | n | n | n | n
CCOc1ccc2nc(SCC(=O)NC(=O)NCc3ccco3)sc2c1 | n | n | n | n | n | n
Cc1cc(/C=C2/SC(=S)N(c3cccc(C(F)(F)F)c3)C2=O)c(C)n1-c1cccnc1 | n | 51 | n | n | n | n
O=C(OCCC12CC3CC(CC(C3)C1)C2)c1ccc(NCc2cc(O)ccc2O)cc1 | n | n | n | n | n | 70

Assay outcomes from PubChem.
